Values after ≈ are worked out from the molar mass of the structure shown. One block for each compound: values may come before it.
Assays:
Assay type in all cases: functional
Pseudomonas aeruginosa [1] = assay: Antibacterial activity against IMP-4 producing Pseudomonas aeruginosa isolate 209471 after 18 hrs in presence of BPL by CLSI broth microdilution method; conditions: isolate 209471, 18 h
Outline: (§1)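 CLSI broth microdilution against clinical isolates (ESBL E. coli, KPC-2 MDR K. pneumoniae, IMP-4 MDR P. aeruginosa; five per species). Iron limitation: Mueller-Hinton broth supplemented with 16 mg/liter 2,2'-bipyridyl to complex iron and induce iron uptake systems. Read-out: MIC.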

Escherichia coli [2] = assay: Antibacterial activity against extended-spectrum beta-lactamase producing Escherichia coli isolate 208687 after 18 hrs in presence of BPL by CLSI broth microdilution method; conditions: isolate 208687, 18 h; outline: as §1
Pseudomonas aeruginosa [3] = assay: Antibacterial activity against IMP-4 producing Pseudomonas aeruginosa isolate 212886 after 18 hrs by CLSI broth microdilution method; conditions: isolate 212886, 18 h
Escherichia coli [4] = assay: Selectivity index, ratio of MIC for against extended-spectrum beta-lactamase producing Escherichia coli isolate 209285 to MIC for extended-spectrum beta-lactamase producing Escherichia coli isolate 209285 in presence of BPL
Pseudomonas aeruginosa [5] = assay: Antibacterial activity against IMP-4 producing Pseudomonas aeruginosa isolate 212886 after 18 hrs in presence of BPL by CLSI broth microdilution method; conditions: isolate 212886, 18 h; outline: as §1
Pseudomonas aeruginosa [6] = assay: Antibacterial activity against IMP-4 producing Pseudomonas aeruginosa isolate 208247 after 18 hrs by CLSI broth microdilution method; conditions: isolate 208247, 18 h
Pseudomonas aeruginosa [7] = assay: Antibacterial activity against IMP-4 producing Pseudomonas aeruginosa isolate 207272 after 18 hrs by CLSI broth microdilution method; conditions: isolate 207272, 18 h
Pseudomonas aeruginosa [8] = assay: Antibacterial activity against IMP-4 producing Pseudomonas aeruginosa isolate 207272 after 18 hrs in presence of BPL by CLSI broth microdilution method; conditions: isolate 207272, 18 h; outline: as §1
Escherichia coli [9] = assay: Antibacterial activity against extended-spectrum beta-lactamase producing Escherichia coli isolate 212648 after 18 hrs by CLSI broth microdilution method; conditions: isolate 212648, 18 h
Pseudomonas aeruginosa [10] = assay: Antibacterial activity against IMP-4 producing Pseudomonas aeruginosa isolate 209321 after 18 hrs in presence of BPL by CLSI broth microdilution method; conditions: isolate 209321, 18 h; outline: as §1
Escherichia coli [11] = assay: Antibacterial activity against Escherichia coli isolate 210737 after 18 hrs by CLSI broth microdilution method; conditions: isolate 210737, 18 h
Klebsiella pneumoniae [12] = assay: Antibacterial activity against KPC-2 producing Klebsiella pneumoniae isolate 209632 after 18 hrs in presence of BPL by CLSI broth microdilution method; conditions: isolate 209632, 18 h; outline: as §1
Klebsiella pneumoniae [13] = assay: Antibacterial activity against KPC-2 producing Klebsiella pneumoniae isolate 212229 after 18 hrs by CLSI broth microdilution method; conditions: isolate 212229, 18 h
Klebsiella pneumoniae [14] = assay: Selectivity index, ratio of MIC for against KPC-2 producing Klebsiella pneumoniae isolate 212229 to MIC for against KPC-2 producing Klebsiella pneumoniae isolate 212229 in presence of BPL
Escherichia coli [15] = assay: Selectivity index, ratio of MIC for against extended-spectrum beta-lactamase producing Escherichia coli isolate 212648 to MIC for extended-spectrum beta-lactamase producing Escherichia coli isolate 212648 in presence of BPL
Klebsiella pneumoniae [16] = assay: Antibacterial activity against KPC-2 producing Klebsiella pneumoniae isolate 212423 after 18 hrs by CLSI broth microdilution method; conditions: isolate 212423, 18 h
Escherichia coli [17] = assay: Selectivity index, ratio of MIC for against extended-spectrum beta-lactamase producing Escherichia coli isolate 106342 to MIC for extended-spectrum beta-lactamase producing Escherichia coli isolate 106342 in presence of BPL
Pseudomonas aeruginosa [18] = assay: Selectivity index, ratio of MIC for against IMP-4 producing Pseudomonas aeruginosa isolate 208247 to MIC for against IMP-4 producing Pseudomonas aeruginosa isolate 208247 in presence of BPL
Klebsiella pneumoniae [19] = assay: Selectivity index, ratio of MIC for against KPC-2 producing Klebsiella pneumoniae isolate 209632 to MIC for against KPC-2 producing Klebsiella pneumoniae isolate 209632 in presence of BPL
Klebsiella pneumoniae [20] = assay: Antibacterial activity against KPC-2 producing Klebsiella pneumoniae isolate 209735 after 18 hrs in presence of BPL by CLSI broth microdilution method; conditions: isolate 209735, 18 h; outline: as §1
Klebsiella pneumoniae [21] = assay: Antibacterial activity against KPC-2 producing Klebsiella pneumoniae isolate 212229 after 18 hrs in presence of BPL by CLSI broth microdilution method; conditions: isolate 212229, 18 h; outline: as §1
Escherichia coli [22] = assay: Antibacterial activity against extended-spectrum beta-lactamase producing Escherichia coli isolate 209285 after 18 hrs by CLSI broth microdilution method; conditions: isolate 209285, 18 h
Escherichia coli [23] = assay: Antibacterial activity against extended-spectrum beta-lactamase producing Escherichia coli isolate 209285 after 18 hrs in presence of BPL by CLSI broth microdilution method; conditions: isolate 209285, 18 h; outline: as §1
Klebsiella pneumoniae [24] = assay: Selectivity index, ratio of MIC for against KPC-2 producing Klebsiella pneumoniae isolate 212232 to MIC for against KPC-2 producing Klebsiella pneumoniae isolate 212232 in presence of BPL
Klebsiella pneumoniae [25] = assay: Selectivity index, ratio of MIC for against KPC-2 producing Klebsiella pneumoniae isolate 212423 to MIC for against KPC-2 producing Klebsiella pneumoniae isolate 212423 in presence of BPL
Escherichia coli [26] = assay: Selectivity index, ratio of MIC for against extended-spectrum beta-lactamase producing Escherichia coli isolate 208687 to MIC for extended-spectrum beta-lactamase producing Escherichia coli isolate 208687 in presence of BPL
Pseudomonas aeruginosa [27] = assay: Antibacterial activity against IMP-4 producing Pseudomonas aeruginosa isolate 209471 after 18 hrs by CLSI broth microdilution method; conditions: isolate 209471, 18 h
Pseudomonas aeruginosa [28] = assay: Antibacterial activity against IMP-4 producing Pseudomonas aeruginosa isolate 209321 after 18 hrs by CLSI broth microdilution method; conditions: isolate 209321, 18 h
Escherichia coli [29] = assay: Antibacterial activity against extended-spectrum beta-lactamase producing Escherichia coli isolate 106342 after 18 hrs in presence of BPL by CLSI broth microdilution method; conditions: isolate 106342, 18 h; outline: as §1
Klebsiella pneumoniae [30] = assay: Selectivity index, ratio of MIC for against KPC-2 producing Klebsiella pneumoniae isolate 209735 to MIC for against KPC-2 producing Klebsiella pneumoniae isolate 209735 in presence of BPL
Escherichia coli [31] = assay: Antibacterial activity against extended-spectrum beta-lactamase producing Escherichia coli isolate 208687 after 18 hrs by CLSI broth microdilution method; conditions: isolate 208687, 18 h
Klebsiella pneumoniae [32] = assay: Antibacterial activity against KPC-2 producing Klebsiella pneumoniae isolate 212232 after 18 hrs by CLSI broth microdilution method; conditions: isolate 212232, 18 h
Pseudomonas aeruginosa [33] = assay: Selectivity index, ratio of MIC for against IMP-4 producing Pseudomonas aeruginosa isolate 207272 to MIC for against IMP-4 producing Pseudomonas aeruginosa isolate 207272 in presence of BPL
Pseudomonas aeruginosa [34] = assay: Antibacterial activity against IMP-4 producing Pseudomonas aeruginosa isolate 208247 after 18 hrs in presence of BPL by CLSI broth microdilution method; conditions: isolate 208247, 18 h; outline: as §1
Escherichia coli [35] = assay: Antibacterial activity against extended-spectrum beta-lactamase producing Escherichia coli isolate 212648 after 18 hrs in presence of BPL by CLSI broth microdilution method; conditions: isolate 212648, 18 h; outline: as §1
Escherichia coli [36] = assay: Antibacterial activity against Escherichia coli isolate 210737 after 18 hrs in presence of BPL by CLSI broth microdilution method; conditions: isolate 210737, 18 h; outline: as §1
Klebsiella pneumoniae [37] = assay: Antibacterial activity against KPC-2 producing Klebsiella pneumoniae isolate 209632 after 18 hrs by CLSI broth microdilution method; conditions: isolate 209632, 18 h
Escherichia coli [38] = assay: Selectivity index, ratio of MIC for against Escherichia coli isolate 210737 to MIC for Escherichia coli isolate 210737 in presence of BPL
Klebsiella pneumoniae [39] = assay: Antibacterial activity against KPC-2 producing Klebsiella pneumoniae isolate 212232 after 18 hrs in presence of BPL by CLSI broth microdilution method; conditions: isolate 212232, 18 h; outline: as §1
Klebsiella pneumoniae [40] = assay: Antibacterial activity against KPC-2 producing Klebsiella pneumoniae isolate 209735 after 18 hrs by CLSI broth microdilution method; conditions: isolate 209735, 18 h
Escherichia coli [41] = assay: Antibacterial activity against extended-spectrum beta-lactamase producing Escherichia coli isolate 106342 after 18 hrs by CLSI broth microdilution method; conditions: isolate 106342, 18 h
Klebsiella pneumoniae [42] = assay: Antibacterial activity against KPC-2 producing Klebsiella pneumoniae isolate 212423 after 18 hrs in presence of BPL by CLSI broth microdilution method; conditions: isolate 212423, 18 h; outline: as §1
Pseudomonas aeruginosa [43] = assay: Selectivity index, ratio of MIC for against IMP-4 producing Pseudomonas aeruginosa isolate 209471 to MIC for against IMP-4 producing Pseudomonas aeruginosa isolate 209471 in presence of BPL

MIC (Pseudomonas aeruginosa [1]): > 64 µg/mL
MIC (Escherichia coli [2]): 0.25 µg/mL
MIC (Pseudomonas aeruginosa [3]): > 64 µg/mL
MIC (Pseudomonas aeruginosa [5]): > 64 µg/mL
MIC (Pseudomonas aeruginosa [6]): 64 µg/mL (≈ 97 µM)
MIC (Pseudomonas aeruginosa [7]): 64 µg/mL (≈ 97 µM)
MIC (Pseudomonas aeruginosa [8]): 64 µg/mL
MIC (Escherichia coli [9]): 1 µg/mL (≈ 1.52 µM)
MIC (Pseudomonas aeruginosa [10]): > 64 µg/mL
MIC (Escherichia coli [11]): 0.5 µg/mL (≈ 0.758 µM)
MIC (Klebsiella pneumoniae [12]): 0.5 µg/mL
MIC (Klebsiella pneumoniae [13]): 1 µg/mL (≈ 1.52 µM)
MIC (Klebsiella pneumoniae [16]): 2 µg/mL (≈ 3.03 µM)
MIC (Klebsiella pneumoniae [20]): 2 µg/mL
MIC (Klebsiella pneumoniae [21]): 0.5 µg/mL
MIC (Escherichia coli [22]): 2 µg/mL (≈ 3.03 µM)
MIC (Escherichia coli [23]): 1 µg/mL
MIC (Pseudomonas aeruginosa [27]): > 64 µg/mL
MIC (Pseudomonas aeruginosa [28]): > 64 µg/mL
MIC (Escherichia coli [29]): 2 µg/mL
MIC (Escherichia coli [31]): 2 µg/mL (≈ 3.03 µM)
MIC (Klebsiella pneumoniae [32]): 2 µg/mL (≈ 3.03 µM)
MIC (Pseudomonas aeruginosa [34]): 64 µg/mL
MIC (Escherichia coli [35]): 1 µg/mL
MIC (Escherichia coli [36]): 0.25 µg/mL
MIC (Klebsiella pneumoniae [37]): 1 µg/mL (≈ 1.52 µM)
MIC (Klebsiella pneumoniae [39]): 1 µg/mL
MIC (Klebsiella pneumoniae [40]): 2 µg/mL (≈ 3.03 µM)
MIC (Escherichia coli [41]): 2 µg/mL (≈ 3.03 µM)
MIC (Klebsiella pneumoniae [42]): 1 µg/mL
SMILES: Cc1csc(SC[C@@H]2[C@H](NC(=O)/C(=N\OC(c3cc(=O)c(O)cn3O)C(C)C)c3csc(N)n3)C(=O)N2S(=O)(=O)O)n1 (stereo not given in full)
Selectivity Index (Escherichia coli [4]): 2
Selectivity Index (Klebsiella pneumoniae [14]): 2
Selectivity Index (Escherichia coli [15]): 1
Selectivity Index (Escherichia coli [17]): 1
Selectivity Index (Pseudomonas aeruginosa [18]): 1
Selectivity Index (Klebsiella pneumoniae [19]): 2
Selectivity Index (Klebsiella pneumoniae [24]): 2
Selectivity Index (Klebsiella pneumoniae [25]): 2
Selectivity Index (Escherichia coli [26]): 8
Selectivity Index (Klebsiella pneumoniae [30]): 1
Selectivity Index (Pseudomonas aeruginosa [33]): 1
Selectivity Index (Escherichia coli [38]): 2

MIC (Pseudomonas aeruginosa [1]): 64 µg/mL
MIC (Escherichia coli [2]): 1 µg/mL
MIC (Pseudomonas aeruginosa [3]): > 64 µg/mL
MIC (Pseudomonas aeruginosa [5]): > 64 µg/mL
MIC (Pseudomonas aeruginosa [6]): 64 µg/mL (≈ 94.2 µM)
MIC (Pseudomonas aeruginosa [7]): 64 µg/mL (≈ 94.2 µM)
MIC (Pseudomonas aeruginosa [8]): 64 µg/mL
MIC (Escherichia coli [9]): 2 µg/mL (≈ 2.94 µM)
MIC (Pseudomonas aeruginosa [10]): > 64 µg/mL
MIC (Escherichia coli [11]): 1 µg/mL (≈ 1.47 µM)
MIC (Klebsiella pneumoniae [12]): 2 µg/mL
MIC (Klebsiella pneumoniae [13]): 2 µg/mL (≈ 2.94 µM)
MIC (Klebsiella pneumoniae [16]): 4 µg/mL (≈ 5.88 µM)
MIC (Klebsiella pneumoniae [20]): 2 µg/mL
MIC (Klebsiella pneumoniae [21]): 1 µg/mL
MIC (Escherichia coli [22]): 4 µg/mL (≈ 5.88 µM)
MIC (Escherichia coli [23]): 2 µg/mL
MIC (Pseudomonas aeruginosa [27]): 64 µg/mL (≈ 94.2 µM)
MIC (Pseudomonas aeruginosa [28]): > 64 µg/mL
MIC (Escherichia coli [29]): 1 µg/mL
MIC (Escherichia coli [31]): 4 µg/mL (≈ 5.88 µM)
MIC (Klebsiella pneumoniae [32]): 4 µg/mL (≈ 5.88 µM)
MIC (Pseudomonas aeruginosa [34]): 64 µg/mL
MIC (Escherichia coli [35]): 1 µg/mL
MIC (Escherichia coli [36]): 0.5 µg/mL
MIC (Klebsiella pneumoniae [37]): 2 µg/mL (≈ 2.94 µM)
MIC (Klebsiella pneumoniae [39]): 0.5 µg/mL
MIC (Klebsiella pneumoniae [40]): 4 µg/mL (≈ 5.88 µM)
MIC (Escherichia coli [41]): 2 µg/mL (≈ 2.94 µM)
MIC (Klebsiella pneumoniae [42]): 2 µg/mL
SMILES: CC(C)C(O/N=C(\C(=O)N[C@@H]1C(=O)N(S(=O)(=O)O)[C@@H]1CSc1nc2ccccc2o1)c1csc(N)n1)c1cc(=O)c(O)cn1O (stereo not given in full)
Selectivity Index (Pseudomonas aeruginosa [43]): 1
Selectivity Index (Escherichia coli [4]): 2
Selectivity Index (Klebsiella pneumoniae [14]): 2
Selectivity Index (Escherichia coli [15]): 2
Selectivity Index (Escherichia coli [17]): 2
Selectivity Index (Pseudomonas aeruginosa [18]): 1
Selectivity Index (Klebsiella pneumoniae [19]): 1
Selectivity Index (Klebsiella pneumoniae [24]): 8
Selectivity Index (Klebsiella pneumoniae [25]): 2
Selectivity Index (Escherichia coli [26]): 4
Selectivity Index (Klebsiella pneumoniae [30]): 2
Selectivity Index (Pseudomonas aeruginosa [33]): 1
Selectivity Index (Escherichia coli [38]): 2

Source: ChEMBL document CHEMBL4152188, “Design, synthesis and biological evaluation of C(4) substituted monobactams as antibacterial agents against multidrug-resistant Gram-negative bacteria” (Eur J Med Chem, 2018)
